Results as given in ChEMBL document CHEMBL2203113, “Discovery of 2-(2-oxo-1-phenyl-5-pyridin-2-yl-1,2-dihydropyridin-3-yl)benzonitrile (perampanel): a novel, noncompetitive α-amino-3-hydroxy-5-methyl-4-isoxazolepropanoic acid (AMPA) receptor antagonist” (J Med Chem, 2012).

What was measured:
[1] = Antagonist activity at AMPA receptor in E18 rat cerebral cortical neurons assessed as inhibition of AMPA-induced intracellular Ca2+ response by fura-2 AM dye based fluorimetry; format: functional, cell-based
Mus musculus [2] = assay: Anticonvulsant activity in po dosed ddY mouse AMPA-induced seizure model; format: functional; settings: read-out: MED
Summary of the method: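 Male 5-week-old ddY mice given compound orally as a 0.5% MC suspension 1 h before challenge. Clonic seizures induced by intracerebroventricular AMPA infusion at 2 nmol/5 μL/min; latency to clonic seizure recorded. MED taken as lowest dose giving statistically significant prolongation of latency.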

[3] = Oral bioavailability in Sprague-Dawley rat at 1 mg/kg; format: ADME, organism-based; settings: in vivo
Summary of the method: (§1)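 Fasted male Sprague-Dawley rats, single 1 mg/kg dose iv or po, n = 3 per route. Blood drawn at set time points; plasma deproteinized with methanol/60% perchloric solution (500:1 v/v) and assayed by HPLC with fluorescence. Parameters from mean plasma concentrations of three animals by model-independent analysis; F = AUC(0-inf) oral/iv ratio.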

[4] = Cmax in Sprague-Dawley rat at 1 mg/kg, po; format: ADME, organism-based; design: dose 1 mg/kg, route oral; settings: in vivo; summary of the method: as §1
[5] = Volume of distribution at steady state in Sprague-Dawley rat at 1 mg/kg, iv; format: ADME, organism-based; design: dose 1 mg/kg, route intravenous; settings: in vivo, read-out: Vdss; summary of the method: as §1
[6] = Ratio of drug level in brain to plasma in Sprague-Dawley rat at 10 mg/kg, po after 30 mins; format: ADME, organism-based; design: dose 10 mg/kg, route oral; settings: brain and plasma, read-out: BPR
Summary of the method: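 Male Sprague–Dawley rats were dosed orally. Brain was homogenized in two volumes of water. Brain homogenate and plasma were deproteinized with methanol/60% perchloric solution (500:1 v/v) and quantified by HPLC with fluorescence detection. The ratio is brain over plasma concentration, each value the mean of two or three animals.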

Nucleic Acid = assay: Ratio of drug level in CSF to fraction unbound in plasma in ddY mouse at 0.5 mg/kg, ip after 20 mins; format: ADME, organism-based, Rattus norvegicus; design: dose 0.5 mg/kg, route intraperitoneal; settings: in vivo
Summary of the method: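 Male ddY mice were dosed ip. CSF was taken by cisternal puncture and processed like plasma: deproteinized with methanol/60% perchloric solution (500:1 v/v), then analysed by HPLC with fluorescence detection. The ratio is CSF concentration over unbound plasma concentration. Each value is the mean of two or three animals.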

Mus musculus [7] = assay: Anticonvulsant activity in DBA/2J mouse audinogenic seizure model at 0.3 to 3 mg/kg, po after 1 hr; format: functional; settings: dose mg/kg 0.3-3
[8] = Ratio of drug level in brain to plasma in ddY mouse at 3 mg/kg, po after 60 mins; format: ADME, organism-based; design: dose 3 mg/kg, route oral; settings: brain and plasma, read-out: BPR
Summary of the method: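 Male ddY mice dosed orally at 3 mg/kg; brain and plasma taken at 60 min. Brain homogenized in two volumes of water, then processed like plasma (methanol/perchloric deproteinization, HPLC with fluorescence). Ratio is the mean of two or three animals.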

Mus musculus [9] = assay: Anticonvulsant activity in ICR mouse pentylenetetrazole-induced seizure model at 0.75 to 3 mg/kg, po after 30 mins; format: functional; settings: 0.5 h, dose mg/kg 0.75-3
Rattus norvegicus [10] = assay: AUC in Sprague-Dawley rat at 1 mg/kg, iv; format: ADME, organism-based, Plasma; design: dose 1 mg/kg, route intravenous; settings: in vivo; summary of the method: as §1
[11] = Half life in healthy human; format: ADME, organism-based; settings: in vivo
Rattus norvegicus [12] = assay: AUC in Sprague-Dawley rat at 1 mg/kg, po; format: ADME, organism-based, Plasma; design: dose 1 mg/kg, route oral; settings: in vivo; summary of the method: as §1
Mus musculus [13] = assay: Anticonvulsant activity in ddY mouse MES-induced seizure model 0.75 to 2.12 mg/kg, po after 1hr; format: functional; settings: dose mg/kg 0.75-2.12
[14] = Tmax in Sprague-Dawley rat at 1 mg/kg, po; format: ADME, organism-based; design: dose 1 mg/kg, route oral; settings: in vivo; summary of the method: as §1
[15] = Half life in Sprague-Dawley rat at 1 mg/kg, iv; format: ADME, organism-based; design: dose 1 mg/kg, route intravenous; settings: in vivo; summary of the method: as §1
[16] = Plasma clearance in Sprague-Dawley rat at 1 mg/kg, iv; format: ADME, organism-based; design: dose 1 mg/kg, route intravenous; summary of the method: as §1

Row | Structure (SMILES) | IC50 [1] [nM] | other results
1 | O=c1c(-c2ccsc2)cc(-c2ccccn2)cn1-c1cccnc1 | 780 | –
2 | O=c1c(-c2ccccc2Cl)cc(-c2ccccn2)cn1-c1cccnc1 | 400 | minimal effective dose (Mus musculus [2]): 25 mg/kg
3 | N#Cc1sccc1-c1cc(-c2ccccn2)cn(-c2cccnc2)c1=O | 180 | minimal effective dose (Mus musculus [2]): 25 mg/kg
4 | O=c1c(-c2ccccc2C(F)(F)F)cc(-c2ccccn2)cn1-c1cccnc1 | 2100 | –
5 | O=c1c(-c2cccnc2F)cc(-c2ccccn2)cn1-c1cccnc1 | 1450 | minimal effective dose (Mus musculus [2]): 10 mg/kg
6 | N#Cc1ccccc1-c1cc(-c2cccnc2)cn(-c2ccccc2)c1=O | 4020 | –
7 | N#Cc1ccccc1-c1cc(-c2ccncc2)cn(-c2ccccc2)c1=O | 5530 | –
8 | N#Cc1ccccc1-c1cc(-c2ccccc2)cn(-c2ccccc2)c1=O | 330 | minimal effective dose (Mus musculus [2]): 25 mg/kg
9 | N#Cc1ccccc1-c1cc(-c2ccccc2F)cn(-c2ccccc2)c1=O | 200 | –
10 | N#Cc1ccccc1-c1cc(-c2cccs2)cn(-c2ccccc2)c1=O | 100 | –
11 | N#Cc1ccccc1-c1cc(-c2ccccc2C#N)c(=O)n(-c2ccccc2)c1 | 8430 | –
12 | COc1ccccc1-c1cc(-c2ccccc2C#N)c(=O)n(-c2ccccc2)c1 | 740 | –
13 | N#Cc1ccccc1-c1cc(-c2ccsc2)cn(-c2ccccc2)c1=O | 140 | –
14 | COc1cccc(-n2cc(-c3ccccn3)cc(-c3ccccc3C#N)c2=O)c1 | 250 | –
15 | COc1ccccc1-n1cc(-c2ccccn2)cc(-c2ccccc2C#N)c1=O | 150 | –
16 | COc1ccc(-n2cc(-c3ccccn3)cc(-c3ccccc3C#N)c2=O)cc1 | 440 | –
17 | N#Cc1ccccc1-c1cc(-c2ccccn2)cn(-c2ccc(F)nc2)c1=O | 500 | –
18 | N#Cc1ccccc1-c1cc(-c2ccccn2)cn(-c2ccccc2C#N)c1=O | > 15000 | –
19 | N#Cc1ccc(-n2cc(-c3ccccn3)cc(-c3ccccc3C#N)c2=O)cc1 | 520 | –
20 | COc1ccc(-n2cc(-c3ccccn3)cc(-c3ccccc3C#N)c2=O)cn1 | 620 | –
21 | O=C1COC(c2ccccc2)=NN1c1ccccc1 | 9170 | –
22 | O=C1COC(c2ccccc2)=NN1Cc1ccccc1 | 33700 | –

Row | Structure (SMILES) | IC50 [1] [nM] | other results
23 | O=C1COC(c2ccccc2)=NN1C1CCCCC1 | > 150000 | –
24 | O=C1COC(C2CCCCC2)=NN1c1ccccc1 | > 150000 | –
25 | CCCC1=NN(c2ccccc2)C(=O)CO1 | > 150000 | –
26 | O=C1COC(Cc2ccccc2)=NN1c1ccccc1 | > 150000 | –
27 | O=C1CCC(c2ccccc2)=NN1c1ccccc1 | 28100 | –
28 | O=c1ccc(-c2ccccc2)cn1-c1ccccc1 | 69500 | –
29 | O=c1[nH]cc(-c2ccccc2)cc1-c1ccccc1 | 57700 | –
30 | O=c1c(-c2ccccc2)cc(-c2ccccc2)cn1-c1ccccc1 | 1080 | –
31 | O=c1c(-c2ccccc2)cc(-c2ccccn2)cn1-c1ccccc1 | 320 | –
32 | O=c1c(-c2ccccc2)cc(-c2ccccn2)cn1-c1cccnc1 | 440 | –
33 | N#Cc1cccc(-c2cc(-c3ccccn3)cn(-c3ccccc3)c2=O)c1 | 7260 | –
34 | N#Cc1ccc(-c2cc(-c3ccccn3)cn(-c3ccccc3)c2=O)cc1 | 28700 | –
35 | O=c1c(-c2ccccc2F)cc(-c2ccccn2)cn1-c1ccccc1 | 200 | –
36 | O=c1c(-c2ccccc2Cl)cc(-c2ccccn2)cn1-c1ccccc1 | 100 | –
37 | Cc1ccccc1-c1cc(-c2ccccn2)cn(-c2ccccc2)c1=O | 400 | –
38 | COc1ccccc1-c1cc(-c2ccccn2)cn(-c2ccccc2)c1=O | 1420 | –
39 | O=c1c(-c2cccnc2F)cc(-c2ccccn2)cn1-c1ccccc1 | 370 | minimal effective dose (Mus musculus [2]): 5 mg/kg
40 | O=c1c(-c2cccnc2Cl)cc(-c2ccccn2)cn1-c1ccccc1 | 680 | –
41 | N#Cc1ncccc1-c1cc(-c2ccccn2)cn(-c2ccccc2)c1=O | 200 | minimal effective dose (Mus musculus [2]): 5 mg/kg
42 | N#Cc1ccccc1-c1cc(-c2ccccn2)cn(-c2cccnc2)c1=O | 210 | minimal effective dose (Mus musculus [2]): 10 mg/kg
43 | N#Cc1ccccc1-c1cc(-c2ccccn2)cn(-c2ccccc2)c1=O [PERAMPANEL] | 60 | bioavailability [3]: 64.3%; Cmax [4]: 170 ng/mL; Vd [5]: 4.56 L/kg; Kp at 0.5 h [6]: 1.14; Ratio (Nucleic Acid): 1.14; ED50 (Mus musculus [7]): 0.47 mg/kg; Kp at 1 h [8]: 1.06; ED50 (Mus musculus [9]): 0.94 mg/kg; minimal effective dose (Mus musculus [2]): 2 mg/kg; AUC (Rattus norvegicus [10]): 0.56 µg/mL/h; half-life [11]: 70 h; AUC (Rattus norvegicus [12]): 0.36 µg/mL/h; ED50 (Mus musculus [13]): 1.6 mg/kg; Tmax [14]: 0.5 h; half-life [15]: 2.37 h; clearance [16]: 30.3 mL/min/kg
